Reference: article PMC6570502 (Chembiochem : a European journal of chemical biology, 2019)
Changes are numbered by the printed parent chain.

Assays:
wild type KDM4A = target: T1, wild type KDM4A (Homo sapiens, UniProt O75164); experiment: MALDI demethylase assay, H3K9me3 substrate peptide, wild type enzyme; type: biochemical
T1 sequence (O75164 1-1064): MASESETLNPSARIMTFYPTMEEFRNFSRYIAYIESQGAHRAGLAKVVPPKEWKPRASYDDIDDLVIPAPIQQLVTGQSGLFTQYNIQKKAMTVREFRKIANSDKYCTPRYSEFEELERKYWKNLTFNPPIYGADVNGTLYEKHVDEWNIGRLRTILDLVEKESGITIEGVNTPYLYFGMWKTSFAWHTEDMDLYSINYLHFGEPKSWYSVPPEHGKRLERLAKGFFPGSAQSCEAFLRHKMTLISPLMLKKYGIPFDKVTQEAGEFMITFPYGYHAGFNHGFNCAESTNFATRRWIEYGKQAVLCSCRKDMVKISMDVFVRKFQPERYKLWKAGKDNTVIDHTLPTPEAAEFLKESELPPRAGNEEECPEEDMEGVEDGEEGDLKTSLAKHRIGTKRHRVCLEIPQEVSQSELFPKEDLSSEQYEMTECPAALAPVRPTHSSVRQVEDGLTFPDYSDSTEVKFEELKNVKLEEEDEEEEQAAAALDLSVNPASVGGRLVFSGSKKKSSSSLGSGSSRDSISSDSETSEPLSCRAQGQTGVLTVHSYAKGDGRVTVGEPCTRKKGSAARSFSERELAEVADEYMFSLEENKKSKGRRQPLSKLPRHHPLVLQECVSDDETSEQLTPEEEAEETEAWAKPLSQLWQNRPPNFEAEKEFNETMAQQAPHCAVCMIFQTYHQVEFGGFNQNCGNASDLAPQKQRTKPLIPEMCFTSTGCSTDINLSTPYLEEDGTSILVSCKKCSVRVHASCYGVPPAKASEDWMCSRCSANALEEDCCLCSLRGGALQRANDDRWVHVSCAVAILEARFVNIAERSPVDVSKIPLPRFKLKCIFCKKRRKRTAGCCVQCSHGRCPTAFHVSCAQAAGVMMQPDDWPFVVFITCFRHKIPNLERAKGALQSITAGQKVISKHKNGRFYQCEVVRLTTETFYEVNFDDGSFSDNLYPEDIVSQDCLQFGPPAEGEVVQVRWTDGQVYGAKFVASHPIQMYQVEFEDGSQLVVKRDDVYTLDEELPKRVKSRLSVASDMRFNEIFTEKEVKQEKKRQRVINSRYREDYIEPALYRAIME

2KG-dependent enzymes = details: broad-spectrum inhibitors of 2KG-dependent enzymes; cited from earlier work
KDM4A S288A mutant = target: T2, KDM4A S288A mutant (Homo sapiens, UniProt O75164, S288A); experiment: MALDI demethylase assay, H3K9me3 substrate peptide, S288A mutant; type: biochemical
T2 sequence (O75164 1-1064 S288A): T1 sequence (O75164 1-1064) with S288A
Summary of the method: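 KDM4A mutant demethylation of H3K9me3 peptide, read by MALDI-MS and expressed as % inhibition of demethylase activity, with wild type and the four active-site mutants run under the same conditions. The 2KG cofactor was cut from the 1 mM of the initial activity assay to 50 μM, about 3–4-fold above the enzymes' 2KG KM. KM came from an FDH/NAD+-coupled NADH fluorescence assay.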

[1] = scaffold test under the optimized assay conditions (50 μM 2KG), Figure S7
[2] = 100 μM compound, 50 μM 2KG, MALDI-MS

O=C(O)c1ccc(O)c2ncccc12 [IOX1, 5-carboxy-8-hydroxyquinone]
inhibition of demethylase activity (wild type KDM4A; [1]): inhibited | IC50 (2KG-dependent enzymes): micromolar range | inhibition of demethylase activity (KDM4A S288A mutant; [1]): inhibited

O=C(O)CNC(=O)C(=O)O [compound 2, N-oxalylglycine]
inhibition of demethylase activity (wild type KDM4A; [2]): significantly inhibited | inhibition of demethylase activity (wild type KDM4A; [1]): inhibited | IC50 (2KG-dependent enzymes): micromolar range | inhibition of demethylase activity (KDM4A S288A mutant; [2]): significantly inhibited | inhibition of demethylase activity (KDM4A S288A mutant; [1]): inhibited
